Activity calls are given as the source filed them. The calls are words filed in the database; no cut-off is given here.

The IC50 is the concentration needed to halve the response being measured. Read a low IC50 as greater potency. Broadly, the inhibition is the share of the control response that was lost under treatment.

System in the first test: not listed separately
As to the kind of experiment: (§1) Inhibition of chymotrypsin like activity of rabbit 20S proteasome using Suc-LLVY-AMC as substrate after 45 mins. Details: species or system Oryctolagus cuniculus. The method, boiled down: (§2)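 Rabbit 20S proteasome (0.3 nM final) incubated with Suc-LLVY-AMC ([…] final) at 37 °C for 45 min in pH 7.5 buffer of 20 mM Tris, 1 mM DTT, 10% glycerol. Chymotrypsin-like activity was followed as substrate hydrolysis (AMC release), with and without test compound. Inhibition was taken relative to the no-compound control.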
Turning to `COC(=O)[C@H](Cc1ccccc1)NC(=O)CC(NNC(=O)[C@H](CCCCN)NC(=O)Cc1cccc(Oc2ccccc2)c1)C(F)(F)F` (single isomer, unassigned; diastereomer 2), the IC50 amounted to 5.9 µM.

As for `COc1cc(CNC(=O)CC(NNC(=O)[C@H](CCCCN)NC(=O)Cc2cccc(Oc3ccccc3)c2)C(F)(F)F)cc(OC)c1OC` (some centres undefined), the IC50 came to 6.2 µM. Same read-out and setting: for `COC(=O)[C@H](Cc1ccccc1)NC(=O)CCNNC(=O)[C@H](CCCCN)NC(=O)Cc1cc(OC)ccc1OC` the value was 8.8 µM; for `COC(=O)[C@H](Cc1ccccc1)NC(=O)CNNC(=O)C(CCCCNC(=O)OCc1ccccc1)NC(=O)Cc1cccc(Oc2ccccc2)c1` (some centres undefined), 1.1 µM. For the compound `COC(=O)C(Cc1ccccc1)NC(=O)CCNNC(=O)C(N)CCCCNC(=O)OCc1ccccc1` (centres undefined), the IC50 worked out at 18.2 µM. Still for that read-out and setting: next, `COc1cc(CNC(=O)CCNNC(=O)C(CCCCN)NC(=O)Cc2cccc(Oc3ccccc3)c2)cc(OC)c1OC` (centres undefined): 3.3 µM; `COC(=O)C(Cc1ccccc1)NC(=O)CCNNC(=O)C(CCCCNC(=O)OCc1ccccc1)NC(=O)OC(C)(C)C` (centres undefined): 48.5 µM; `COC(=O)[C@H](Cc1ccccc1)NC(=O)CNNC(=O)C(CCCCNC(=O)OCc1ccccc1)NC(=O)Cc1cc(OC)ccc1OC` (some centres undefined): 7.1 µM. The same measure, in the same setting: next, `COc1cc(CNC(=O)CCNNC(=O)C(CCCCNC(=O)OC(C)(C)C)NC(=O)Cc2cccc(Oc3ccccc3)c2)cc(OC)c1OC` (centres undefined): 4.7 µM; `COc1ccc(OC)c(CC(=O)N[C@@H](CCCCN)C(=O)NNC(CC(=O)NCc2cc(OC)c(OC)c(OC)c2)C(F)(F)F)c1` (some centres undefined): 97 µM; `COC(=O)[C@H](Cc1ccccc1)NC(=O)CC(NNC(=O)[C@H](CCCCN)NC(=O)Cc1cc(OC)ccc1OC)C(F)(F)F` (some centres undefined): 5.9 µM.

In turn, `COc1ccc(OC)c(CC(=O)NC(CCCCN)C(=O)NNCCC(=O)NCc2cc(OC)c(OC)c(OC)c2)c1` (centres undefined) returned an IC50 of 11.8 µM.

In turn, `COC(=O)[C@H](Cc1ccccc1)NC(=O)CNNC(=O)C(CCCCNC(=O)OCc1ccccc1)NC(=O)OC(C)(C)C` (some centres undefined) showed an IC50 of 11.8 µM. Still for that read-out and setting: next, `COc1ccc(OC)c(CC(=O)NC(CCCCNC(=O)OC(C)(C)C)C(=O)NNCCC(=O)NCc2cc(OC)c(OC)c(OC)c2)c1` (centres undefined): 31.4 µM; `COC(=O)[C@H](Cc1ccccc1)NC(=O)CC(NNC(=O)[C@H](CCCCN)NC(=O)Cc1cccc(Oc2ccccc2)c1)C(F)(F)F` (single isomer, unassigned; diastereomer 1): 8.4 µM; `COc1cc(CNC(=O)CCNNC(=O)[C@H](CCCCNC(=O)OC(C)(C)C)NC(=O)OCC2c3ccccc3-c3ccccc32)cc(OC)c1OC`: 6 µM. The same measure, in the same setting: next, `COC(=O)[C@H](Cc1ccccc1)NC(=O)CNNC(=O)C(CCCCN)NC(=O)Cc1cccc(Oc2ccccc2)c1` (some centres undefined): 0.7 µM; `COC(=O)C(Cc1ccccc1)NC(=O)CCNNC(=O)C(CCCCNC(=O)OCc1ccccc1)NC(=O)Cc1cccc(Oc2ccccc2)c1` (centres undefined): 2.8 µM; `COc1cc(CNC(=O)CC(NNC(=O)[C@@H](N)CCCCNC(=O)OCc2ccccc2)C(F)(F)F)cc(OC)c1OC` (some centres undefined): 10.1 µM. As to `COC(=O)C(Cc1ccccc1)NC(=O)CCNNC(=O)C(CCCCN)NC(=O)Cc1cccc(Oc2ccccc2)c1` (centres undefined), the IC50 was found to be 1.4 µM. Still for that read-out and setting: for `COC(=O)[C@H](Cc1ccccc1)NC(=O)CCNNC(=O)[C@H](CCCCNC(=O)OCc1ccccc1)NC(=O)Cc1cc(OC)ccc1OC` the value was 3.6 µM. Same read-out and setting: next, `COC(=O)[C@H](Cc1ccccc1)NC(=O)CNNC(=O)C(CCCCN)NC(=O)Cc1cc(OC)ccc1OC` (some centres undefined): 1 µM.

The next test is filed under the species Oryctolagus cuniculus. Described as §1. The method, boiled down: as §2
As to `COC(=O)[C@H](Cc1ccccc1)NC(=O)CC(NNC(=O)[C@H](CC(N)=O)NC(=O)Cc1cc(OC)ccc1OC)C(F)(F)F` (some centres undefined), the inhibition entry was “inactive”. The same measure, in the same setting: next, `COc1ccc(C[C@H](NC(=O)Cc2cccc(Oc3ccccc3)c2)C(=O)NNC(=O)CC(NNC(=O)OCc2ccccc2)C(F)(F)F)cc1OC` (some centres undefined): “inactive”; `COc1ccc(C[C@H](N)C(=O)NNC(=O)CC(NNC(=O)OCc2ccccc2)C(F)(F)F)cc1OC` (some centres undefined): “inactive”. For the compound `COc1ccc(C[C@H](NC(=O)OCC2c3ccccc3-c3ccccc32)C(=O)NNC(=O)CC(NNC(=O)OC(C)(C)C)C(F)(F)F)cc1OC` (some centres undefined), the inhibition result was “inactive”.

With `COc1cc(CNC(=O)CC(NNC(=O)[C@H](CC(N)=O)NC(=O)OC(C)(C)C)C(F)(F)F)cc(OC)c1OC` (some centres undefined), the inhibition entry is “inactive”. Still for that read-out and setting: for `COc1ccc(C[C@H](NC(=O)Cc2cccc(Oc3ccccc3)c2)C(=O)NNC(=O)CC(NNC(=O)OC(C)(C)C)C(F)(F)F)cc1OC` (some centres undefined) the value was “inactive”; for `COc1ccc(OC)c(CC(=O)N[C@@H](CCCCNC(=O)OCc2ccccc2)C(=O)NNC(CC(=O)NCc2cc(OC)c(OC)c(OC)c2)C(F)(F)F)c1` (some centres undefined), “inactive”. Same read-out and setting: next, `COC(=O)[C@H](Cc1ccccc1)NC(=O)CC(NNC(=O)Cc1cc(OC)ccc1OC)C(F)(F)F` (some centres undefined): “inactive”.

Another test is filed under the species Oryctolagus cuniculus. The experiment in a line: Inhibition of chymotrypsin like activity of rabbit 20S proteasome using Suc-LLVY-AMC as substrate at 100 uM after 45 mins relative to control. An outline of the steps: as §2
`COC(=O)[C@H](Cc1ccccc1)NC(=O)CC(NNC(=O)[C@H](CCCCNC(=O)OCc1ccccc1)NC(=O)Cc1cc(OC)ccc1OC)C(F)(F)F` (some centres undefined) came in with an inhibition of 30%. The compound `COc1ccc(C[C@H](NC(=O)OCC2c3ccccc3-c3ccccc32)C(=O)NNC(=O)CC(NNC(=O)OCc2ccccc2)C(F)(F)F)cc1OC` (some centres undefined) had a fold change (FC) of 3.6. Compound `COc1cc(CNC(=O)CC(NNC(=O)[C@H](CCCCNC(=O)OCc2ccccc2)NC(=O)OC(C)(C)C)C(F)(F)F)cc(OC)c1OC` (some centres undefined) yielded an inhibition of 35%.

Consider `COC(=O)[C@H](Cc1ccccc1)NC(=O)CC(NNC(=O)[C@H](CC(N)=O)NC(=O)OC(C)(C)C)C(F)(F)F` (some centres undefined), for which the inhibition turned out to be 30%.

The values are drawn from ChEMBL document CHEMBL3085668, “α- and β-hydrazino acid-based pseudopeptides inhibit the chymotrypsin-like activity of the eukaryotic 20S proteasome” (Eur J Med Chem, 2013).
